The source made the active and inactive calls.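 The calls were made as follows: active = marked loss of luminescence, read as toxicity to breast epithelial cells carrying a control GFP hairpin; inactive = the rest.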

Broadly, the AC50 is the midpoint of the concentration-response curve, whichever way the signal moves.

In the first assay the test system is HMLE_shGFP viability, CellTiter-Glo luminescence, 72 h. In words: cytotoxicity in HMLE control cells, dose response, counter-screen for breast cancer stem cell project, cell-based, CellTiter-Glo luminescence, dry powder samples (AID 588702).
Settings: not given
Summed up: (§1)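 Material: HMLE mammary epithelial cells expressing shGFP, toxicity counterscreen line / Quantity: 1000 HMLE_shGFP cells per well / Dosing: compound delivered to wells by pin transfer / Incubation: 24 h cell attachment before dosing, then 72 h compound exposure / Benchmarks: DMSO-only wells as negative control / Measured by: CellTiter-Glo luminescence / Buffer or medium: serum-free screening medium for cell seeding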
Background: Counterscreens check selectivity or assay interference.
Regarding `O=C(COc1ccc(Cl)cc1Cl)N/N=C/c1ccc[nH]1`, the half-maximal activity concentration (AC50) is 51.4 µM.
For the compound `CC(C)(C)c1ccc2c(c1)OC(C(=O)N/N=C/c1ccc[nH]1)CO2` (configuration not stated), the AC50 is 21.1 µM.
The same measure, in the same setting: in the case of `O=C(COc1cc(Cl)ccc1Cl)N/N=C/c1ccc[nH]1` it was 11.4 µM.
Same read-out and setting: in the case of `Cc1cc(Cl)ccc1OCC(=O)N/N=C/c1ccc[nH]1` it was 29.9 µM.
On the same count and under the same terms, in the case of `O=C(N/N=C/c1ccc[nH]1)c1cc2ccccc2o1` it was 378 µM.

Tested on in the next assay: not listed separately
The description is as above. Particulars: HMLE_shGFP viability, CellTiter-Glo luminescence, 72 h. The gist of the method:
as §1
On the technique in general: Cellular ATP, detected with luciferase, serves as a proxy for viable cell number.
With `O=C(COc1ccc(Cl)cc1Cl)N/N=C/c1cnc[nH]1`, the result was inactive.
Still for that read-out and setting: in the case of `O=C(COc1c(Cl)cc(Cl)cc1Cl)N/N=C/c1ccc[nH]1` it was “inactive”.
